Inhibition data for two compounds are collected here from PubChem BioAssay AID2657 (Broad Institute, 2010).

Each structure is given as a SMILES string.

The test relates to platelets, SFLLRN actin polymerization, FITC-phalloidin flow. Briefly: inhibition of SFLLRN-induced platelet actin polymerization, late-stage follow-up, selectivity assay for platelet granule secretion inhibitor project, cell-based, FITC-phalloidin flow cytometry, repeated runs (AID 2657). Conditions: at 10 µM; active compounds read high. In a few lines: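 Assay system: Gel-filtered platelets / Times: 20 min compound, 15 min agonist, 37 °C / Measured by: flow cytometry of fixed, permeabilized platelets stained with FITC-phalloidin / Benchmarks: DMSO-only wells at 0.3% as neutral control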

Broadly, the inhibition is the percentage by which the read-out fell short of the control. On to `Cc1ccc(-n2c(N)c(C#N)c(-c3ccccc3)c(C#N)c2=O)cc1`, for which the inhibition is 99%.

On to `C/C(=N/NC(=O)C1CCCC1)c1ccc(NC(=O)C(F)(F)F)cc1`, for which the inhibition was 73.5%.
